Compounds with a hit are over-represented: about 1.8% of the library has one in this group of screens.
M4 PAM = positive allosteric modulators of human muscarinic M4 receptor | P08173 | CHO-K1 hM4/Gqi5, Fluo-8 calcium fluorescence, ACh EC20; 0% = ACh EC20, 100% = maximal ACh | activation, % at 3 µM | hit rate 0.4% among 360,000;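 active = activation above its plate's cutoff, the mean activation of sample wells plus 3 SD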
M5 ag = CHRM5 agonism in calcium assay. P08912. CHO-K1 hM5 cells, Fluo-8 calcium fluorescence; 0% DMSO wells, 100% maximal acetylcholine response. activation, % at 3 µM. hit rate 0.19% among 360,000. AID 624037;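 active = activation above the run's mean over test compounds plus 3 SD, cut at about 23% in these data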;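 note: signal is peak over basal fluorescence ratio across the kinetic read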
Target sequence (P08912 whole entry, looked up): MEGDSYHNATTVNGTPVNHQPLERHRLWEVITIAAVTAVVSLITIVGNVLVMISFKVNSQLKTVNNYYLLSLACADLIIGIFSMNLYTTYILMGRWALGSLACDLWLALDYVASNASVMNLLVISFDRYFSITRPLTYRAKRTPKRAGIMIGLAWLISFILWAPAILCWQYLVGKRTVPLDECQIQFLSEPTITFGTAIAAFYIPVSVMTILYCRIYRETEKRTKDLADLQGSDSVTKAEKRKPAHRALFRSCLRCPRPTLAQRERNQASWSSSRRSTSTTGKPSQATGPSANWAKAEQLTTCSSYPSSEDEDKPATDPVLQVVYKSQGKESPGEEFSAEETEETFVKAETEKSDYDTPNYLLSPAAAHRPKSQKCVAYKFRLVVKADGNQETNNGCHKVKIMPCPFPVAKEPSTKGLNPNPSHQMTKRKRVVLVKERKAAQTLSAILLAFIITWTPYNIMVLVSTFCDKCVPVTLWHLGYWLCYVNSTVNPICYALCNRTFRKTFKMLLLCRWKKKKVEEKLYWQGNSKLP
CHRM5 PAM = potentiates acetylcholine response at human M5 receptor. CHO-K1 hM5, Fluo-8 calcium, ACh EC20 PAM; 0% = ACh EC20, 100% = ACh EC100. hit rate 0.3% among 360,000. activation, % at 3 µM. P08912;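 active = activation above the run cutoff, the mean activation of all test compounds plus 3 SD, cut at about 18% in these data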
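system = human M5 receptor in CHO-K1 cells | compound = one concentration, 3 µM final (nominal) | schedule = Post-acetylcholine fluorescence recording 140 s | signal = Fluo-8 calcium dye fluorescence, kinetic read | benchmarks = low control EC20 acetylcholine (0%), high control EC100 acetylcholine (100%) | repeats = singlicate, one well per test compound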
M5 antag = antagonists of human muscarinic M5 receptor (CHRM5); P08912; hit rate 0.59% among 360,000; CHO-hM5 cells, Fluo-8 calcium fluorescence, ACh EC80; inhibition, % at 3 µM;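 active = inhibition above a per-plate cutoff, the mean of that plate's test compounds plus 3 SD, cut at about 27% in these data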;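 note: 0% = acetylcholine EC80 with DMSO and 100% = DMSO without agonist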
M4 ag = agonists of human muscarinic M4 receptor (CHRM4); P08173; CHO-K1 hM4/Gqi5, Fluo-8 calcium fluorescence; vehicle 0%, full acetylcholine response 100%; activation, % at 3 µM; hit rate 0.14% among 360,000; AID 624127;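 active = activation above the run mean over all test wells plus 3 SD, cut at about 32% in these data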;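 note: peak over basal fluorescence ratio per well then scaled between controls; 0% = DMSO wells and 100% = acetylcholine at EC100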
M4 antag = blocks acetylcholine activation of human M4 receptor; inhibition, % at 3 µM; CHO-hM4 cells, ACh EC80, Fluo-8 calcium fluorescence; AID 624125; hit rate 0.73% among 360,000; P08173;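 active = inhibition above its plate's cutoff, the mean inhibition of sample wells plus 3 SD, cut at about 27% in these data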;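 note: 0% = acetylcholine EC80 with DMSO and 100% = DMSO without agonist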
The depositor's hits bear a star.

SMILES	M4 PAM	M5 ag	CHRM5 PAM	M5 antag	M4 ag	M4 antag
COc1ccc(NC(=O)CSc2nc(N)c(NC(=O)c3ccccc3F)c(=O)[nH]2)cc1	16.7*	-2.4	0.7	9.6	0.7	1.9
COc1cccc2sc(N(CCCN(C)C)C(=O)c3sc4ccccc4c3Cl)nc12	11.9	-2.9	-13.3	8.3	14.1	-14.7
CCC(C)[C@@H](C(=O)Nc1ccc2c(c1)OCO2)N1Cc2ccccc2C1=O (stereo partly specified)	18.6*	-2.3	-2.9	-0.3	-1.8	-18.7
CCC(c1nnnn1Cc1ccc(F)cc1)N1CCN(C)CC1 (stereo unspecified)	24.3*	-13.6	8.7	1.7	1.6	-16.1
COCC(C)NC(=S)Nc1ccccc1[N+](=O)[O-] (stereo unspecified)	5.4	4.6	19.6*	-12.2	1.3	-1.4
Cc1cc(/C=N/NC(=O)C(=O)NCc2ccccn2)c(C)n1-c1cccc(Br)c1	-7.2	-2.3	3.5	-6.0	3.5	-9.5
c1ccc(-c2nc3ccccn3c2NCc2ccc3c(c2)OCO3)cc1	-11.1	0.9	-20.8	11.1	12.2	-12.4
COc1cc(NC(=O)c2cc(Cl)nnc2Cl)cc(OC)c1OC	-2.5	0.3	0.1	-0.2	1.0	0.0
O=C(NCCN1CCC(n2c(=O)[nH]c3ccccc32)CC1)C(c1ccccc1)c1ccccc1	-12.1	-4.0	-24.0	36.7*	5.4	15.7
COc1ccc(-c2sc(Nc3ccccc3)n[n+]2-c2ccc(F)cc2)cc1Br	13.9	-4.9	-5.1	14.2	1.4	9.5
CCn1c(C)c(C(C)=O)c(N2CCCC2)nc1=S	-27.0	-7.8	0.7	-0.5	-0.4	36.6*
C[N+]12CCC(CC1)C(OC(=O)C(O)(c1ccccc1)c1ccccc1)C2 (stereo unspecified)	-17.9	-1.7	-17.8	98.9*	0.2	99.6*
Cc1ccccc1-c1nc(CSc2nc3c(c(=O)[nH]2)CCC3)c(C)o1	8.0	3.1	8.7	-4.2	-1.9	-6.9
Cc1cc(NC(=O)COC(=O)c2cccc(S(=O)(=O)N(C)C3CCCCC3)c2)no1	9.1	-3.6	-4.7	4.1	3.3	29.6*
CCCCNc1c(-c2ccc(OC)c(SC3CCCCC3)c2)nc2ccc(C)cn12	-10.3	-2.3	-35.1	39.7*	15.5	78.3*
CCCCn1c(N)c(N(CCOC)C(=O)CCCc2nc3ccccc3c(=O)[nH]2)c(=O)[nH]c1=O	7.9	1.8	-1.1	5.0	-0.4	-2.8
C[C@@H]1CC=C[C@H]2[C@H]1C(=O)N(Cc1ccccc1)[C@H]2c1ccc2ccccc2c1Br	2.3	0.8	22.1*	0.4	0.1	-7.9
CC(C)(C)C(=O)NC(=S)NNC(=O)C(c1ccccc1)c1ccccc1	-43.4	110.6*	-34.1	51.8*	154.1*	75.8*
O=C(Nc1nc2ccc(F)cc2s1)C1CCN(S(=O)(=O)c2cc([N+](=O)[O-])ccc2Cl)CC1	-5.5	-1.6	-17.6	43.5*	9.7	27.4*
COc1ccc(C(=O)N/N=C2\SCC(=O)N2Cc2ccc3c(c2)OCO3)c(OC)c1	0.8	-3.1	-8.4	30.6*	1.5	-0.8
CCOc1ccc(C2C(C#N)=C(N)Oc3cc(C)n(Cc4ccco4)c(=O)c32)cc1OC (stereo unspecified)	-6.4	0.8	0.2	-4.2	0.2	3.3
COc1ccc(NC(=O)/C(C#N)=C\c2ccc(N3CCOCC3)o2)cc1	-21.7	120.5*	-22.9	38.9*	37.0*	14.3
CCOc1ccc(S(=O)(=O)N(C)c2ccc(OCC(=O)Nc3nc(-c4cc(OC)ccc4OC)cs3)cc2)cc1	30.3*	2.8	-0.5	9.8	0.3	-7.2
CCCCCCCCCCCCN1[C@@H](CC(C)=O)c2cc(F)ccc2S1(=O)=O	7.7	-0.5	-1.0	-0.1	1.5	-8.7
O=C(NCC(=O)N(CC1CCCO1)C(C(=O)NC1CCCC1)c1cccnc1)c1ccco1 (stereo unspecified)	16.6	8.2	23.1*	-12.7	0.8	4.9
SMILES	M4 PAM	M5 ag	CHRM5 PAM	M5 antag	M4 ag	M4 antag
CCCNC(=O)c1nnsc1S(=O)c1ccc(Cl)cc1 (stereo unspecified)	-7.5	7.2	-6.1	15.7	8.2	42.8*
O=C1CCC(C(=O)N2CCCO2)CN1Cc1cccc(C(F)(F)F)c1 (stereo unspecified)	18.7*	-2.2	19.0*	-29.8	1.6	-10.1
CC(=O)Nc1ccc(C=NN=C2c3ccccc3-c3ccccc32)cc1	17.5*	3.2	11.1	-9.2	2.4	3.8
O=C(c1noc2c1CSc1ccccc1-2)N1CCN(c2ccc(Cl)cc2)CC1	-3.8	-2.6	0.8	6.6	0.4	2.5
O=C1CCCN1CCCNCC(=O)N1c2ccccc2Sc2ccccc21	-17.9	-12.1	-26.0	35.4*	-0.3	52.0*
Cc1cccc(C)c1NC(=O)C1(C)CSCC(=O)N1CCc1ccccc1F (stereo unspecified)	9.9	3.2	2.8	-8.6	6.6	-15.1
C[C@H](NCc1c[nH]c2ccccc12)c1ccccc1	-4.2	5.6	-4.3	5.2	2.9	15.8
COC(=O)[C@@]12C[C@@H](CC(=O)N3CCCC3)C(=O)N(Cc3ccccc3)C1=CCC(C)(C)C2	2.8	1.8	6.2	-0.6	5.5	-15.5
COc1cc(C2c3cc4c(cc3C(O)C3COCC23)OCO4)cc(OC)c1OC (stereo unspecified)	3.4	6.6	11.7	14.3	0.4	-3.8
O=C(c1ccc(S(=O)(=O)Nc2ccccc2)cc1)N1CCC1	-2.5	-1.1	-7.7	9.8	1.2	7.4
CC(C)(C)OC(=O)NCc1ccc(CNC(=O)c2[nH]cnc2C(=O)NCC(=O)OCc2ccccc2)cc1	-13.9	10.7	-35.9	3.6	30.4	38.0*
O=C(CNS(=O)(=O)c1cccs1)N1CCN(c2ccccc2F)CC1	17.2*	-0.6	7.4	-14.8	5.8	-36.0
C[C@H](CO)N1C[C@H](C)[C@@H](CN(C)S(C)(=O)=O)Oc2ccc(N(C)C)cc2C1=O	1.2	-1.3	2.4	10.3	-1.3	-1.5
CC(C)(C)NC(=O)C(C1CC1)n1c(-c2ccccc2)nc2ccccc21 (stereo unspecified)	23.6*	-0.5	7.0	-9.3	2.5	-0.2
Cc1ccc(NC(=O)CN(C)C(=O)COC(=O)c2nc3nccc(C)n3n2)cc1	5.8	4.4	-2.2	1.6	0.8	-0.3
Nn1c(SCc2cccc(F)c2)nnc1-c1cccnc1	-12.5	0.7	-17.8	15.0	18.3	-0.8

Source: PubChem (The Scripps Research Institute Molecular Screening Center)
